# Assay outcomes deposited in PubChem BioAssay by Broad Institute.
# The list is not random: actives were taken first. Their share in the collection is about 2.6%.
# S100A4 inh HTS = inhibitors of S100A4-myosin IIA peptide binding, primary screen, biochemical, fluorescence polarization, TAMRA-MyoIIA peptide | Protein S100-A4 (Homo sapiens), P26447 | inhibition, % at 10.7 µM | 0.14% of 360,000 active | AID 652163, 2013;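 active = mean inhibition of at least 70% across replicates, with every replicate also reaching that level; inconclusive = mean inhibition reaches 70% but some replicates fall short; inactive = mean inhibition below 70%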
# Target sequence (P26447 whole entry, looked up): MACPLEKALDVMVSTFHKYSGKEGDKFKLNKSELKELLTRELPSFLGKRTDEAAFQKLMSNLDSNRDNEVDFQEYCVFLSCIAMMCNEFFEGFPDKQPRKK
#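 Assay system: human S100A4 monomer with TAMRA-labelled myosin IIA peptide / Buffer or medium: Calcium-containing HEPES buffer, pH 7.2 / Reagent: TAMRA-labelled myosin IIA heavy-chain peptide probe, 5 nM / Compound: one dose per compound / Timing: polarization read 5 min after assay mix addition, stable 5–60 min / Benchmarks: neutral control DMSO, positive control TFP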
# FN deposition inh = inhibitors of fibronectin matrix deposition, primary screen, AH1F cells, Alexa488-fibronectin fluorescence, plate reader; AH1F fibroblasts, overnight; inhibition, % at 12.6 µM; 0.086% of 350,000 active;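 active = mean inhibition across replicates of 30% or more, regardless of how many single replicates reach that level; inconclusive = mean under 30% yet at least half of replicates reach 30%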;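 also: positive control wells lacked labelled fibronectin entirely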
#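 Schedule: 1 h cell adhesion before compound, then overnight fibronectin incubation; test system: AH1F fibroblast monolayer depositing Alexa488-labelled fibronectin into matrix; quantity: 10000 AH1F cells per well; probe or stimulus: fluorescent fibronectin at 24 nM final; signal: fluorescence, ex 485 nm, em 525 nm; evaluation: percent inhibition as loss of matrix-bound fibronectin fluorescence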
# miR122 inh = miR-122 Renilla sensor signal increase in Huh7, primary screen, miR-122 inhibitor project, cell-based, single point, plate reader. 0.3% of 340,000 active. Huh7 miR-122 Renilla luciferase sensor, 48 h; neutral wells = 0, positive control = 100. activation (reporter increase), % at 12.5 µM;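 active = mean replicate activation score at least 90 and every replicate individually at or above 90; inconclusive = only one of the two criteria met; inactive = neither criterion met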;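 also: higher luciferase means less miR-122 activity so hits act as miR-122 inhibitors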
# Ecoli rRNA inh = reduced GFP signal of wild-type E. coli, primary screen, bacterial rRNA inhibitor project, GFP/RFP fluorescence, OD600, single point. E. coli WT GFP vs humanized-ribosome RFP mutants, 24 h; stronger effect = lower value; DMSO median 0, no signal -100. GFP signal change (wild-type ribosome), % (test concentration not listed). 1.6% of 350,000 active. AID 720706, 2013;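 active = significant combined selectivity score with lowered wild-type GFP, culture density cut under 30%, mutant RFP and density less affected; inactive = any of these conditions unmet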
# HIV Env fusion = inhibitors of HIV-1 Env-driven cell-cell fusion, primary screen, HeLa-JRFL effector, CEM21 target cells, luciferase | inhibition, % at 12.3 µM | 1.1% of 360,000 active | AID 651610, 2012;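 active = mean replicate inhibition score of at least 50 and every replicate individually at or above 50; inconclusive = only one of the two criteria met; inactive = mean below 50 and not all replicates reaching 50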;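 also: 0% = plate neutral controls and 100% = maraviroc near 300 nM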
# Vif imaging = HIV Vif self-association inhibitors, primary screen, imaging, HEK293T, single point. AID 602346, 2012. 0.35% of 340,000 active. inhibition, % at 7.49 µM. HEK293T cells, Vif self-association by quenched fluorescence, 24 h; in the data active = inhibition above about 50%, passing the limit was not always enough; inconclusive = no clear call, values can overlap the other calls; inactive = below about 31%
# Active calls of the source: *; ? = inconclusive; nt = no result given; ! = a repeat was not active; [ ] = another dose, or the depositor's remark.
SMILES,S100A4 inh HTS,FN deposition inh,miR122 inh,Ecoli rRNA inh,HIV Env fusion,Vif imaging
CNC[C@@H]1Oc2c(NC(=O)NC(C)C)cccc2C(=O)N(C)C[C@H]1C,nt,nt,nt,2,nt,nt
Cc1ccccc1NS(=O)(=O)c1cc(C(=O)N2CCc3ccccc3C2)ccc1C,nt,-12,177*,nt,1,3
CNC[C@@H]1Oc2ccc(NC(=O)NC(C)C)cc2CC(=O)N(C)C[C@H]1C,nt,1,nt,0,nt,nt
C[C@@H]1CN([C@@H](C)CO)C(=O)c2cccc(NC(=O)C3CCOCC3)c2O[C@@H]1CN(C)Cc1ccc(C(=O)Nc2ccccc2N)cc1,79*,nt,nt,1,nt,nt
C[C@@H]1CN([C@@H](C)CO)C(=O)c2cc(NS(C)(=O)=O)ccc2O[C@H]1CN(C)Cc1ccc(C(F)(F)F)cc1,-7,nt,15[16.7 µM],-1,-5[16.7 µM],nt
O=C(O)[C@H](Cc1ccccc1)NC(=O)C(c1ccccc1)(c1ccccc1)c1ccccc1,13,4,nt,-23*,11,7
C[C@@H]1CCCCO[C@@H](CN(C)S(=O)(=O)c2cn(C)cn2)[C@H](C)CN([C@H](C)CO)C(=O)c2cc(NS(=O)(=O)c3ccccc3)ccc2O1,11,-2,0[16.7 µM],2,-151[16.7 µM],nt
O=S(=O)(c1cccc(-c2csc(N/N=C/c3ccco3)n2)c1)N1CCOCC1,1,-2,nt,-23*,30,3
CN(Cc1ccno1)Cc1cn(C)nc1-c1ccc(Oc2ccccc2)cc1,-5,13,0,-34*,-3,-1
Nc1nc2c(s1)CCc1ccccc1-2,1,-6,10,-3,-31,-6
COc1ccc(-n2ncc(S(=O)(=O)c3ccccc3)c2-c2ccc(Cl)cc2)cc1,nt,0,-6,nt,60*,-1
CCOC(=O)C1CCCN(C(=O)c2csc(-c3ccc4c(c3)CCO4)n2)C1 (stereo unspecified),1,-5,1,-41*,23,4
COc1ccc(C(C)(O)c2nc(-c3cccs3)cs2)cc1 (stereo unspecified),182*,nt,18,-58,11,4
Cc1ccc(NC(=O)c2c(C(F)(F)F)nn(C)c2SCc2cccc(C(F)(F)F)c2)cc1C,nt,-9,-15,nt,87*,-11
COCCNC(=O)C[C@@H]1CC[C@H]2[C@@H](COC[C@H](O)CN2Cc2cccc(-c3ccncc3)c2)O1,90*,3,-2[16.7 µM],3,11[16.7 µM],nt
O=C(Cc1cccs1)N(Cc1ccco1)C1(C(=O)NC2CCCCC2)CCCCC1,nt,-3,8,nt,73*,15
O=C(NCCS(=O)(=O)NCCCc1ccccc1)c1ccccc1,94*,1,nt,-5,4,-2
CC1=C(C)/C(=N\OS(=O)(=O)c2ccccc2)C=CC1=O,-1,nt,-5,-1,nt,55*
CC[C@]12c3[nH]c4ccc(OC)cc4c3CCN1C(=O)C(CC(=O)NCCCN(C)C)C[C@@H]2C(=O)N1CCN(C(=O)C2CC2)CC1 (stereo partly specified),-20,-1,nt,3,11,-1
COc1ccccc1NS(=O)(=O)c1cc(C)ccc1C,nt,-9,141*,nt,-73,-4
O=C(c1ccc2c(c1)OCO2)N(CC1CCCO1)C1(C(=O)NC2CCCCC2)CCCCC1 (stereo unspecified),nt,-11,0,nt,135*,-1
CCCCOc1ccc(S(=O)(=O)Nc2cccnc2)cc1,nt,15,-1,nt,69*,-13
